According to ChEMBL document CHEMBL4007420, “Structural Optimization and Pharmacological Evaluation of Inhibitors Targeting Dual-Specificity Tyrosine Phosphorylation-Regulated Kinases (DYRK) and CDC-like kinases (CLK) in Glioblastoma” (J Med Chem, 2017):
Calls of active or inactive are those of the source. No cut-off for these calls is given here.

How the values were obtained:
[1] = biological target: T1, Dual specificity tyrosine-phosphorylation-regulated kinase 1A (Homo sapiens, UniProt Q13627); assay: Inhibition of DYRK1A (unknown origin) using woodtide as substrate after 10 mins in presence of [gamma-33P]ATP by microbeta scintillation counting
[2] = biological target: T2, Dual specificity tyrosine-phosphorylation-regulated kinase 2 (Homo sapiens) (UniProt Q92630); assay: Stabilization of DYRK2 in human U251 cell lysate at 10 uM preincubated for 1 hr followed by incubation at 40 to 70 degreeC for 3 mins by cellular thermal shift assay
T2 sequence (whole entry): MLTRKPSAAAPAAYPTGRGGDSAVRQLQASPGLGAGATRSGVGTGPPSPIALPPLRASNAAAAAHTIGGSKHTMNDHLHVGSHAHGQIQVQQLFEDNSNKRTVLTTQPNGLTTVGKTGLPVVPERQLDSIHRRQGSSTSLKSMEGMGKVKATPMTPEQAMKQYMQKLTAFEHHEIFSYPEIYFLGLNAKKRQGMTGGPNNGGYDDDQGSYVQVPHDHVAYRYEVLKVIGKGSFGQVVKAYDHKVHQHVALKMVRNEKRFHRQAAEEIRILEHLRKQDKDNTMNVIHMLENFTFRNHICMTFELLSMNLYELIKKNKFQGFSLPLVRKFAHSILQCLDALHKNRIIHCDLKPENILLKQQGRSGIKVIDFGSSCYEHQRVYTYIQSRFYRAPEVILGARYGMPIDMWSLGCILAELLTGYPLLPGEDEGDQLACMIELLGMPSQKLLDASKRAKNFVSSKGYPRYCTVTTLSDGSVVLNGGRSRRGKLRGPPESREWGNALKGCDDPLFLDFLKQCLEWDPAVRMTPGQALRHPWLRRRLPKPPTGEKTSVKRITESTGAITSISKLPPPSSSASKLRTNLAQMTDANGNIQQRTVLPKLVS

[3] = biological target: T1, Dual specificity tyrosine-phosphorylation-regulated kinase 1A; assay: Inhibition of DYRK1A in human U251 cell lysate assessed as EGF induced EGFR degradation at 2.5 uM by measuring basal EGFR half life in presence of cycloheximide by Western blot analysis (reference value: 25.6 +/- 7.6 min)
Outline: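 U251 cells were pretreated with 2.5 µM compound or DMSO for 4 h, then given cycloheximide (30 µg/mL, 1 h). EGF (100 ng/mL) was added for 0–120 min. EGFR was detected by Western blot, normalized to β-actin and expressed as % of 0 min. Half-life came from non-linear regression, as mean ± SEM of 3 independent experiments.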

U-251 [4] = assay: Antimigratory activity in human U251 cells assessed as velocity of migration at 1 uM measured up to 20 hrs by wound scratch assay (reference value: 2159 to 2653 micrometer/hr); assay type: functional
Outline: (§1)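 Wound-healing migration assay: cell movement across the wound is measured as velocity (µm/h). Compounds were tested at 0, 1.0, 5.0 and 10.0 µM. Values are mean ± SEM of 3 independent experiments.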

U-251 [5] = assay: Antimigratory activity in human U251 cells assessed as velocity of migration at 5 uM measured up to 20 hrs by wound scratch assay (reference value: 2159 to 2653 micrometer/hr); assay type: functional; outline: as §1
U-251 [6] = assay: Antiinvasive activity in human U251 cells assessed as velocity of invasion at 1 uM measured up to 20 hrs by matrigel assay (reference value: 1151 to 1710 micrometer/hr); assay type: functional
A 172 [7] = assay: Antimigratory activity in human A172 cells assessed as velocity of migration at 1 uM measured up to 20 hrs by wound scratch assay (reference value: 2650 to 3123 micrometer/hr); assay type: functional; outline: as §1
A 172 [8] = assay: Antimigratory activity in human A172 cells assessed as velocity of migration at 5 uM measured up to 20 hrs by wound scratch assay (reference value: 2650 to 3123 micrometer/hr); assay type: functional; outline: as §1
A 172 [9] = assay: Antiinvasive activity in human A172 cells assessed as velocity of invasion at 5 uM measured up to 20 hrs by matrigel assay (reference value: 2659 to 3047 micrometer/hr); assay type: functional
[10] = Antimigratory activity in patient-derived RN1 cells assessed as velocity of migration at 1 uM measured up to 20 hrs by wound scratch assay (reference value: 937 to 1174 micrometer/hr); assay type: functional, Homo sapiens; outline: as §1
[11] = Antimigratory activity in patient-derived RN1 cells assessed as velocity of migration at 5 uM measured up to 20 hrs by wound scratch assay (reference value: 937 to 1174 micrometer/hr); assay type: functional, Homo sapiens; outline: as §1
[12] = Antimigratory activity in patient-derived RN1 cells assessed as velocity of migration at 10 uM measured up to 20 hrs by wound scratch assay (reference value: 937 to 1174 micrometer/hr); assay type: functional, Homo sapiens; outline: as §1
U-251 [13] = assay: Antimigratory activity in human U251 cells at 5 uM measured up to 20 hrs by wound scratch assay; assay type: functional; conditions: U-251, 20 h; outline: as §1
A 172 [14] = assay: Antiinvasive activity in human A172 cells measured up to 20 hrs by matrigel assay; assay type: functional, cell-based
U-251 [15] = assay: Antiinvasive activity in human U251 cells measured up to 20 hrs by matrigel assay; assay type: functional, cell-based

Nc1ccc(-c2cnc3[nH]cc(-c4ccc(O)cc4)c3c2)cc1
IC50 [1]: 43 nM | Activity [2]: Active | T1/2 [3]: 11.3 min | Activity (U-251 [4]): 1247 um/hr | Activity (U-251 [5]): 127 um/hr | Activity (U-251 [6]): 1139 um/hr | Activity (A 172 [7]): 2828 um/hr | Activity (A 172 [8]): 728 um/hr | Activity (A 172 [9]): 1538 um/hr | Activity [10]: 355 um/hr | Activity [11]: 118 um/hr | Activity [12]: 208 um/hr | inhibition at 5 µM (U-251 [13]): > 75% | inhibition (A 172 [14]): Dose-dependent effect | inhibition (U-251 [15]): Dose-dependent effect
